The source made the active and inactive calls. The calls are words filed in the database; no cut-off is given here.
Assays:
Mus musculus [1] = experiment: Antidepressant activity in pargyline-pretreated mouse assessed as potentiation of serotonin-induced tremor, head movements, abducted limbs and irritability at 100 mg/kg, po treated 1 hr prior to serotonin-challenge; type: functional, organism-based; parameters: dose 100 mg/kg
Summary of the method: (§1)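 Mice received pargyline 40 mg/kg po, then the test drug po. They were challenged with 5-hydroxytryptophan 100 mg/kg ip either 1 or 4 hr later. Central responses were rated on the 1–3 scale (slight, moderate, marked). Three mice per dose.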

Mus musculus [2] = experiment: Antidepressant activity in pargyline-pretreated mouse assessed as potentiation of serotonin-induced tremor, head movements, abducted limbs and irritability at 50 mg/kg, po treated 4 hrs prior to serotonin-challenge; type: functional, organism-based; parameters: dose 50 mg/kg; summary of the method: as §1
Mus musculus [3] = experiment: Antidepressant activity in pargyline-pretreated mouse assessed as potentiation of DL-DOPA-induced jumping, fighting and squeaking at 100 mg/kg, po treated 4 hrs prior to DL-DOPA-challenge; type: functional, organism-based; parameters: dose 100 mg/kg
Summary of the method: (§2)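 Mice were pretreated with pargyline 40 mg/kg po, given the test drug po 4 hr before the challenge, then challenged with DL-Dopa 200 mg/kg. The motor response (motor activity, jumping, fighting, squeaking/irritability) was graded slight (1), moderate (2) or marked (3). Four mice per dose.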

Mus musculus [4] = experiment: Antidepressant activity in pargyline-pretreated mouse assessed as potentiation of serotonin-induced tremor, head movements, abducted limbs and irritability at 25 mg/kg, po treated 1 hr prior to serotonin-challenge; type: functional, organism-based; parameters: dose 25 mg/kg; summary of the method: as §1
Mus musculus [5] = experiment: Antidepressant activity in pargyline-pretreated mouse assessed as potentiation of serotonin-induced tremor, head movements, abducted limbs and irritability at 100 mg/kg, po treated 4 hrs prior to serotonin-challenge; type: functional, organism-based; parameters: dose 100 mg/kg; summary of the method: as §1
Mus musculus [6] = experiment: Antipsychotic activity in mouse assessed as change in methamphetamine-induced hyperactivity at 50 mg/kg, po relative to control; type: functional
Summary of the method: (§3)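 Mice were premedicated po with the test compound, then given methamphetamine 3 mg/kg sc. Motor activity was counted in photocell chambers, three mice per chamber and nine per dose. Counts are mean ± SE, expressed as % change from methamphetamine-only controls. Analysis was ANOVA followed by t test or Mann-Whitney U, with p < 0.05.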

Mus musculus [7] = experiment: Antidepressant activity in pargyline-pretreated mouse assessed as potentiation of serotonin-induced tremor, head movements, abducted limbs and irritability at 50 mg/kg, po treated 1 hr prior to serotonin-challenge; type: functional, organism-based; parameters: dose 50 mg/kg; summary of the method: as §1
Mus musculus [8] = experiment: Antipsychotic activity in mouse assessed as change in methamphetamine-induced hyperactivity at 5 mg/kg, po relative to control; type: functional, organism-based; parameters: dose 5 mg/kg; summary of the method: as §3
Mus musculus [9] = experiment: Antidepressant activity in pargyline-pretreated mouse assessed as potentiation of serotonin-induced tremor, head movements, abducted limbs and irritability at 25 mg/kg, po treated 4 hrs prior to serotonin-challenge; type: functional, organism-based; parameters: dose 25 mg/kg; summary of the method: as §1
Mus musculus [10] = experiment: Antidepressant activity in pargyline-pretreated mouse assessed as potentiation of DL-DOPA-induced jumping, fighting and squeaking at 25 mg/kg, po treated 4 hrs prior to DL-DOPA-challenge; type: functional, organism-based; parameters: dose 25 mg/kg; summary of the method: as §2
Mus musculus [11] = experiment: Antipsychotic activity in mouse assessed as change in methamphetamine-induced hyperactivity at 20 mg/kg, po relative to control; type: functional; summary of the method: as §3
Mus musculus [12] = experiment: Antipsychotic activity in mouse assessed as change in methamphetamine-induced hyperactivity at 10 mg/kg, po relative to control; type: functional; summary of the method: as §3
Mus musculus [13] = experiment: Antidepressant activity in pargyline-pretreated mouse assessed as potentiation of DL-DOPA-induced jumping, fighting and squeaking at 5 mg/kg, po treated 4 hrs prior to DL-DOPA-challenge; type: functional, organism-based; parameters: dose 5 mg/kg; summary of the method: as §2
Mus musculus [14] = experiment: Antidepressant activity in pargyline-pretreated mouse assessed as potentiation of DL-DOPA-induced jumping, fighting and squeaking at 10 mg/kg, po treated 4 hrs prior to DL-DOPA-challenge; type: functional, organism-based; parameters: dose 10 mg/kg; summary of the method: as §2
Mus musculus [15] = experiment: Antipsychotic activity in po dosed mouse assessed as change in methamphetamine-induced hyperactivity; type: functional
Summary of the method: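 Mice were given test compound orally […] with a 4-hr pretreatment, then methamphetamine 3 mg/kg sc. Three mice were placed per photocell motor-activity chamber, with nine mice per dose. Photocell counts (mean ± SE) were compared with methamphetamine-treated controls and expressed as % change. Significance (p < 0.05) was tested by analysis of variance, then t test or Mann-Whitney U test.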

[16] = Toxicity in po dosed mouse; type: organism-based; details: in vivo
[17] = Toxicity in ip dosed mouse; type: organism-based; details: in vivo
Mus musculus [18] = experiment: Antidepressant activity in pargyline-pretreated mouse assessed as potentiation of DL-DOPA-induced jumping, fighting and squeaking at 20 mg/kg, po treated 4 hrs prior to DL-DOPA-challenge; type: functional, organism-based; parameters: dose 20 mg/kg; summary of the method: as §2

| SMILES | Activity (Mus musculus [1]) | Activity (Mus musculus [2]) | Activity (Mus musculus [3]) | Activity (Mus musculus [4]) | Activity (Mus musculus [5]) | Activity (Mus musculus [6]) | Activity (Mus musculus [7]) | Activity (Mus musculus [8]) | Activity (Mus musculus [9]) | Activity (Mus musculus [10]) | Activity (Mus musculus [11]) | Activity (Mus musculus [12]) | Activity (Mus musculus [13]) | Activity (Mus musculus [14]) | ED50 (Mus musculus [15]) | LD50 [16] | LD50 [17] | Activity (Mus musculus [18]) |
| --- | --- | --- | --- | --- | --- | --- | --- | --- | --- | --- | --- | --- | --- | --- | --- | --- | --- | --- |
| CN1CC2C(C1)C21c2ccccc2CCc2ccc(Cl)cc21 (stereo not given) | Active | Active | Active | inactive | Active | 29% | inactive | inactive | Active | Active |  |  |  |  |  |  |  |  |
| CN1C2CCC1CC(C1(O)c3ccccc3CCc3ccccc31)C2 (stereo not given) |  |  | Active |  |  | 11% |  | inactive |  | Active |  |  |  |  |  |  |  |  |
| CN(C)CCCN1c2ccccc2CCc2ccccc21 [IMIPRAMINE] |  |  | Active |  |  |  |  | inactive |  | Active | 32% | 19% | inactive | Active |  |  |  |  |
| CN(C)CCCN1c2ccccc2CCc2ccc(Cl)cc21 [CLOMIPRAMINE] | Active | Active |  | Active | Active |  | Active |  | Active |  |  |  |  |  | 5 mg/kg |  |  |  |
| CN(C)C1CCCCC(=C2c3ccccc3CCc3ccccc32)C1 (stereo not given) | inactive |  | Active | inactive |  | 11% | inactive | inactive |  | Active |  |  |  |  |  |  |  |  |
| CN1C2CCC1CC(=C1c3ccccc3CCc3ccccc31)C2 | Active | inactive | Active | inactive | inactive | 14% | inactive | inactive | inactive | inactive |  |  |  |  |  | 100 mg/kg | 30 mg/kg |  |
| CN(C)C1C=C(C2c3ccccc3C=Cc3ccccc32)CCC1 (stereo not given) | Active | Active | Active | inactive | Active | 23% | Active | inactive | inactive | Active |  |  | inactive | Active |  |  |  | Active |

— ChEMBL document CHEMBL3272328, “Novel analogs of tricyclic psychopharmacological agents” (J Med Chem, 1976)
